# Assay results taken from publication PMC3723589 (Channels, 2010).
# Values joined by “and” are separate entries in the source; they are usually repeats but may differ in a detail not shown here. Identical values can stand only once. “Also recorded” adds a separate entry of the source. Like-named read-outs stand apart in the source and are kept apart here.
# Key:
# mouse Slo1 K+ channels [1] = target: T1, mouse Slo1 K+ channels (Mus musculus, UniProt Q08460); assay: Block of Slo1 currents, blocker applied extracellularly to outside-out patches; type: cell-based
# mouse Slo1 K+ channels [2] = target: T1, mouse Slo1 K+ channels; assay: Block of Slo1 currents, blocker applied cytosolically to inside-out patches; type: cell-based; details: for zδ / zc / zo / zo (zδ) / Kd: 300 μM Ca2+; for zc / zo / zo (zδ) / Kd: pH 8.5
# human sperm = details: cited from earlier work
# [3] = pK and percent protonation of tertiary amines; type: physicochemical; details: calculated from pK 9.2
# mouse Slo3 K+ channels [4] = target: T2, mouse Slo3 K+ channels (Mus musculus, UniProt O54982); type: cell-based
# T2 sequence (O54982 1-1121): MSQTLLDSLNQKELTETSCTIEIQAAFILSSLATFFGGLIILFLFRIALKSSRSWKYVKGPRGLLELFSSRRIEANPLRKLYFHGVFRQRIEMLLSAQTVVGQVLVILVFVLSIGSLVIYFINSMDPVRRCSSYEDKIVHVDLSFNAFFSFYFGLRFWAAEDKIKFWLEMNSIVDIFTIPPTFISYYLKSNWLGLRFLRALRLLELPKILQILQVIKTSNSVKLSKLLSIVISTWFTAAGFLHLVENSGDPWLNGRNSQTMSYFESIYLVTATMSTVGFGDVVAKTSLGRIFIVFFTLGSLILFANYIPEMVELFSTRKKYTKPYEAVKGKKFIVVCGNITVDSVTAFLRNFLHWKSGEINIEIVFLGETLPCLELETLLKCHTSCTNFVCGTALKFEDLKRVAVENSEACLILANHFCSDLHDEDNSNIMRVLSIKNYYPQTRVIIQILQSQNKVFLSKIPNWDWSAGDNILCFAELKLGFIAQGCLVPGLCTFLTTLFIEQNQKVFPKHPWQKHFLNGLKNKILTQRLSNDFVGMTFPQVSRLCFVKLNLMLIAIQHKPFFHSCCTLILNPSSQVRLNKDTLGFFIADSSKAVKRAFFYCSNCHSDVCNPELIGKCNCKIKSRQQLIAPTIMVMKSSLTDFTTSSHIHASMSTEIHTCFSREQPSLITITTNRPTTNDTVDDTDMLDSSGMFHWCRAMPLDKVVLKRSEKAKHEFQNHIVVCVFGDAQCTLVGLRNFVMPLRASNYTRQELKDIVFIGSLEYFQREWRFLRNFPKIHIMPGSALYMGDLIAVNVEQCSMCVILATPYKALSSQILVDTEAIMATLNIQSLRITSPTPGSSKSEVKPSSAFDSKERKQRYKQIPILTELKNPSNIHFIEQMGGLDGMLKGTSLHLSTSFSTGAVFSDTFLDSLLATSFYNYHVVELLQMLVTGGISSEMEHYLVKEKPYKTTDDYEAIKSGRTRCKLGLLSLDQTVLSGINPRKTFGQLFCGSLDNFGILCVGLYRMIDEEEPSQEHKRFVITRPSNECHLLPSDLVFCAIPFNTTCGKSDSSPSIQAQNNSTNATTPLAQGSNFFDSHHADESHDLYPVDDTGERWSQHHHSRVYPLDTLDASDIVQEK
# [5] = target: T3, MC13 (Slo1(1-181):Slo3(171-1121)) (Mus musculus, UniProt O54982); assay: Block of MC13; type: cell-based; details: for effect of extracellular 4-AP on MC13/Slo3 currents: 4-AP up to 100 mM at pH 7.0, pipette pH 8.5
# [6] = test system: MC13 (Slo1(1-181):Slo3(171-1121)); assay: Block of MC13; type: cell-based, mouse; details: at 0 mV
# [7] = target: T3, MC13 (Slo1(1-181):Slo3(171-1121)); type: cell-based; details: pH 8.5
# murine sperm = details: cited from earlier work
# BK single channels [8] = details: symmetrical K+ solutions, cited from earlier work
# Slo1-Y294V = Slo1-Y294V (Mus musculus, UniProt Q08460, Y359V); assay: Block of Slo1-Y294V currents by extracellular CTX or TEA; type: cell-based; details: TEA up to 10 mM
# How it was run: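 Excised outside-out patches at room temperature (~22–25°C), with blocker applied to the extracellular face by a multi-barrel local perfusion system, one barrel flowing at a time. The extracellular solution was (mM) 140 K-methanesulfonate, 20 KOH, 10 HEPES, 2 MgCl2, pH 7.0. The pipette (cytosolic) solution was 140 K-methanesulfonate, 20 KOH, 10 HEPES, with 10 μM Ca2+ for CTX tests.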
# Slo1/BK-type channels = details: read-out: extracellular TEA concentration for blockade (half block); cited from earlier work
# sperm = details: TEA at 2.5–10 mM; cited from earlier work
# BK single channels [9] = details: symmetrical K+ solutions, cited from earlier work; remark: listed apart in the source
# mouse Slo3 K+ channels [10] = target: T4, mouse Slo3 K+ channels (Mus musculus, UniProt O54982); assay: Block of Slo3 currents by extracellular blockers; type: cell-based
# T4 sequence (O54982 171-1121 limits assumed): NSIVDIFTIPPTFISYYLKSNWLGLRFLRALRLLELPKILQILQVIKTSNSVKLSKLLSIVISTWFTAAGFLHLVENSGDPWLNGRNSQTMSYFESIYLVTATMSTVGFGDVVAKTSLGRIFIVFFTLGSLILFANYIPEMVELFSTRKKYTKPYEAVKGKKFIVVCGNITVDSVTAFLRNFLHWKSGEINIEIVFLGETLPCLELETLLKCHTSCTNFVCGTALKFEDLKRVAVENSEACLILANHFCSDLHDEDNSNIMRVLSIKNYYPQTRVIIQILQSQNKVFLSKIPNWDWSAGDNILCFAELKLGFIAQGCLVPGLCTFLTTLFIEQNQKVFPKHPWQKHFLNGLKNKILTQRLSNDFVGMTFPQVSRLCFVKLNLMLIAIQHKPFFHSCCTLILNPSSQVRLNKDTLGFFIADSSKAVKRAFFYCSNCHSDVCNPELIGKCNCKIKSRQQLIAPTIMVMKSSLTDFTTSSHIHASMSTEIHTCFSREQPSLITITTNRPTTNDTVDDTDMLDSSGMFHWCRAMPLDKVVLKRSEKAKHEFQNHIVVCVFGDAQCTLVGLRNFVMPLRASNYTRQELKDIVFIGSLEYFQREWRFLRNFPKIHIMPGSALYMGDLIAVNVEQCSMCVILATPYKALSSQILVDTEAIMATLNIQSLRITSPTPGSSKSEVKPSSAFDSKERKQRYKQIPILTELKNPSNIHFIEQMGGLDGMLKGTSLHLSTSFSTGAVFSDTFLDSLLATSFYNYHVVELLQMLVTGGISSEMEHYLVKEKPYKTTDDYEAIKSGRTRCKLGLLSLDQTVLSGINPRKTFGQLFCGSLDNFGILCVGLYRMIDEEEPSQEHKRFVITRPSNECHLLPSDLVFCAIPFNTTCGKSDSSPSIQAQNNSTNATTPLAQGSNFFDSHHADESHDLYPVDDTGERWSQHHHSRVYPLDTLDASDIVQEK
# [11] = cytosolic 4-AP, fit OB-CB (2') 4 params
# [12] = cytosolic 4-AP, fit OB-CB (2a) 2 params
# [13] = read-out: Kb, block by cytosolic TEA
# [14] = cytosolic TEA, fit OB-CB (2') 4 params
# [15] = cytosolic TEA, fit OB-CB (2a) 2 params
# [16] = cytosolic TEA, 0 Ca2+, fit OB-CB (2a) 2 params
# T3 sequence (Q08460 66-246 partner, one chain of several): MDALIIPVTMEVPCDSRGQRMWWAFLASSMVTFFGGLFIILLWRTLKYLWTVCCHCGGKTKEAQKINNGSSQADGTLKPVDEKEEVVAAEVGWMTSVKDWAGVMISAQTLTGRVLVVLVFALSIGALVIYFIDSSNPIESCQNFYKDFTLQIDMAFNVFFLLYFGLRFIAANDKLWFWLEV
# T1 sequence (Q08460 66-1209 limits assumed): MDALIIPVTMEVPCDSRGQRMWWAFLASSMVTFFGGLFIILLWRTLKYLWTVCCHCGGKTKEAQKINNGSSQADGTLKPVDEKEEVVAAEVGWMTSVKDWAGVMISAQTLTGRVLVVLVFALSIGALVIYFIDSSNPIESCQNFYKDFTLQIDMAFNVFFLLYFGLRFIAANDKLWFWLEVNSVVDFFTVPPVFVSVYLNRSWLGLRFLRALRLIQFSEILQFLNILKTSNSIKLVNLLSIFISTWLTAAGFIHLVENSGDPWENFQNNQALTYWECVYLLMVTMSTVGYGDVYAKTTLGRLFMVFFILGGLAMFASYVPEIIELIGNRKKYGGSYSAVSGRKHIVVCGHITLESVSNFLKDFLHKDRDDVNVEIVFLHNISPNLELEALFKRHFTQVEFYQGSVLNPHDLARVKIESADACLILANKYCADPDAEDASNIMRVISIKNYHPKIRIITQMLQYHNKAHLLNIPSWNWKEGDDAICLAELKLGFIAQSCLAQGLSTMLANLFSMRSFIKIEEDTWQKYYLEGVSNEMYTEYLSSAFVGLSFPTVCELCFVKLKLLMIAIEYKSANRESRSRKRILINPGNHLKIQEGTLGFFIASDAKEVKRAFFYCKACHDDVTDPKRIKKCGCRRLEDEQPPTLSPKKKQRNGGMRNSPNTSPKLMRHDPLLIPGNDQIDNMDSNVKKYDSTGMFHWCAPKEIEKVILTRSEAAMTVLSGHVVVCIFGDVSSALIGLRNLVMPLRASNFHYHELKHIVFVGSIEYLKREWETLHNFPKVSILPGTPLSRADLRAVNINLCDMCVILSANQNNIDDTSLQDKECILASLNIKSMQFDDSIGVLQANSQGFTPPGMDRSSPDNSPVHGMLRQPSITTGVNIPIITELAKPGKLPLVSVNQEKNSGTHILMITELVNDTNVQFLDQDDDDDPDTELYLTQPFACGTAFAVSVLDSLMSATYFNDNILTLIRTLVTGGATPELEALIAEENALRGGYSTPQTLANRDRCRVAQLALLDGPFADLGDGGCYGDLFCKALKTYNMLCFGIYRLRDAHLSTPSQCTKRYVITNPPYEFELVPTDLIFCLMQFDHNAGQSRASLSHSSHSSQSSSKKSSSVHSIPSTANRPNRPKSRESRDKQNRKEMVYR
# Sequence of Slo1-Y294V (Q08460 66-1209 Y359V limits assumed): as the sequence (Q08460 66-1209 limits assumed) above, with Y294V counted along it
compound,measurement,setting,value
"Nc1ccncc1 [4-AP, 4-aminopyridine]",zo,"mouse Slo1 K+ channels [1]; extracellular 4-AP, 300 μM Ca2+, pH 8.5, fit OB-CB (2a) 2 params",0.48 ± 0.04 e
same,zδ,"mouse Slo1 K+ channels [2]; cytosolic 4-AP at pH 7.0, Scheme 1a (Fig. 7C)",0.17 ± 0.01 e and 0.18 ± 0.02 e
same,zδ,"mouse Slo1 K+ channels [2]; cytosolic 4-AP at pH 8.5, Scheme 1a (Fig. 7D)",0.05 ± 0.06 e
same,zδ,"mouse Slo1 K+ channels [2]; cytosolic 4-AP at pH 8.5, state-independent Scheme 2a (Fig. 7D)",0.11 ± 0.03 e
same,zc,mouse Slo1 K+ channels [2]; [11],0.33 ± 0.32 e
same,zo,mouse Slo1 K+ channels [2]; [11],0.12 ± 0.03 e
same,zc,mouse Slo1 K+ channels [2]; [12],0.10 ± 0.02 e
same,zo (zδ),"mouse Slo1 K+ channels [2]; cytosolic 4-AP, state-independent OB-CB (2a) 2 params",0.10 ± 0.02e e
same,z(p),"mouse Slo1 K+ channels [2]; cytosolic 4-AP, pH 7.0 and 8.5 fit simultaneously with two-site Scheme 3",0.19 ± 0.02 e
same,concentration disrupting volume regulation,human sperm,1 to 4 mM
same,percent protonated,[3]; 4-AP at pH 7.0,99.4%
same,percent protonated,[3]; 4-AP at pH 8.5,83.4%
same,zo,"mouse Slo3 K+ channels [4]; cytosolic 4-AP, pH 8.5, fit OB-CB (2a) 2 params",0.16 ± 0.01 e
same,Slo3 more sensitive than Slo1 to cytosolic 4-AP,mouse Slo3 K+ channels [4]; open channel block,10–15 fold
same,effect of extracellular 4-AP on MC13/Slo3 currents,[5],relatively insensitive; also recorded: little effect; also recorded: essentially no blocking effect
same,effect of extracellular 4-AP on MC13/Slo3 currents,[5]; listed as 4-APo,without effect
same,difference in affinity of Slo1 and Slo3 channels for extracellular 4-AP,[6],at least 20 fold
same,zc,"[7]; cytosolic 4-AP, fit OB-CB (2') 4 params (zo fixed 0)",0.26 + 1.05 e
same,zo,[7]; [12],0.17 ± 0.02 e
same,zo (zδ),"[7]; cytosolic 4-AP, open channel block OB (1a) 2 params",0.02 ± 0.03 e
same,concentration disrupting volume regulation,murine sperm,1 to 4 mM
"CC[N+](CC)(CC)CC [TEA, tetraethylammonium]",Kb,BK single channels [8]; [13],60000 µM
same,zδ,BK single channels [8],0.26 e
same,block of Slo1 current,"mouse Slo1 K+ channels [1]; 250 μM extracellular TEA, at 0 mV",about 50%
same,zo,"mouse Slo1 K+ channels [1]; extracellular TEA, 300 μM Ca2+, pH 8.5, fit OB-CB (2') 4 params (zc fixed 0)",0.23 ± 0.04 e
same,zc (voltage-dependence of closed state block),"mouse Slo1 K+ channels [1]; extracellular TEA, 300 μM Ca2+, pH 8.5, fit OB-CB (2a) 2 params",0.23 ± 0.02 e
same,zo (voltage-dependence of open state block),"mouse Slo1 K+ channels [1]; extracellular TEA, pipette 300 μM Ca2+, pH 8.5, fit OB (1a) 2 params",0.34 ± 0.02 e
same,Kd,"mouse Slo1 K+ channels [1]; read-out: Kbc (affinity of blocker to closed state), extracellular TEA, 300 μM Ca2+, pH 8.5, fit OB-CB (2a) 2 params",174 ± 8 µM
same,Kd,"mouse Slo1 K+ channels [1]; read-out: Kbo (affinity of blocker to open state), extracellular TEA, pipette 300 μM Ca2+, pH 8.5, fit OB (1a) 2 params",132 ± 6.9 µM
same,zc,mouse Slo1 K+ channels [2]; [14],0.57 ± 0.32 e
same,zo,mouse Slo1 K+ channels [2]; [14],0.16 ± 0.20 e
same,zc,mouse Slo1 K+ channels [2]; [15],0.22 ± 0.02 e
same,zo,mouse Slo1 K+ channels [2]; [15],0.22 ± 0.02 e
same,zo (zδ),"mouse Slo1 K+ channels [2]; cytosolic TEA, open channel block OB (1a) 2 params",0.15 ± 0.02 e
same,Kd,"mouse Slo1 K+ channels [2]; read-out: Kbc, cytosolic TEA, fit OB-CB (2') 4 params",61400 ± 34800 µM
same,Kd,"mouse Slo1 K+ channels [2]; read-out: Kbc, cytosolic TEA, fit OB-CB (2a) 2 params",73500 ± 4500 µM
same,Kd,"mouse Slo1 K+ channels [2]; read-out: Kbo, cytosolic TEA, fit OB-CB (2') 4 params",78600 ± 22600 µM
same,Kd,"mouse Slo1 K+ channels [2]; read-out: Kbo, cytosolic TEA, fit OB-CB (2a) 2 params",73500 ± 4500 µM
same,effect of extracellular TEA on Slo1-Y294V,Slo1-Y294V,lack of effect
same,IC50,Slo1/BK-type channels,200 to 300 µM
same,effects on sperm function,sperm,not produced
same,Kb,BK single channels [9]; [13],34700 µM
same,zδ,BK single channels [9],0.27 e
same,effect of extracellular TEA on MC13,[5]; TEA up to 10 mM,only minor effects; also recorded: minimal effect
same,block of Slo3,mouse Slo3 K+ channels [10],resistant to block
same,zc,"[7]; cytosolic TEA, 0 Ca2+, fit OB-CB (2') 4 params (zo fixed 0)",0.06 ± 0.20 e
same,zc,[7]; [16],0.05 ± 0.02 e
same,zo (z),[7]; [16],0.05 ± 0.02 e
same,Kd,"[7]; read-out: Kbc, cytosolic TEA, 0 Ca2+, fit OB-CB (2') zo = zc = 0 e",2360 ± 420 µM
same,Kd,"[7]; read-out: Kbc, cytosolic TEA, 0 Ca2+, fit OB-CB (2a) 2 params",2010 ± 290 µM
same,Kb,"[7]; read-out: Kbo (Kb), cytosolic TEA, 0 Ca2+, fit OB-CB (2a) 2 params",2010 ± 290 µM
same,Kd,"[7]; read-out: Kbo, cytosolic TEA, 0 Ca2+, fit OB (1a) zo = 0 e",330 ± 10 µM
same,Kd,"[7]; read-out: Kbo, cytosolic TEA, 0 Ca2+, fit OB-CB (2') zo = zc = 0 e",560 ± 60 µM
